Most compounds without a hit are left out; they make up all but 2% or so of the library.
PPC-1+TRAIL kill – kills PPC-1 cancer cells in the presence of TRAIL; cell killing (% activity), % at 4 µM or 5 µM; PPC-1 cells + TRAIL, ATPLite viability luminescence; 0.41% of 220,000 active;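 active = cell killing above 50% in the first pass at 4 µM, then a duplicate retest at 5 µM averaging 50% or more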
HSP90 refold inh – HSP90 refolding inhibition in rabbit reticulocyte lysate; inhibition, % at 5.6 µM; 0.91% of 290,000 active; luciferase refolding luminescence, 3 h; AID 1789;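 active = inhibition above the screen-wide mean plus 3 SD, computed separately per campaign, cut at about 16% in these data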;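 also: inhibitors lower the luminescence because luciferase stays unfolded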
C8 TRAIL sens – caspase-8 TRAIL sensitization | 1% of 360,000 active | NB7+C8 cells + TRAIL, ATPlite viability luminescence | inhibition (viability loss, TRAIL sensitization), % at 10 µM;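 active = compounds causing at least 50% loss of cell viability in the single-dose screen, relative to plate controls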
FLuc stim CS – affects firefly luciferase, flagging false hits in luciferase stimulation screens; activation factor at 10 µM; P08659; 200,000 tested, under 10 active; ATPlite luciferase biochemical, luminescence, 10 min; 0 = ATP-free wells, 1 = DMSO control;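 active = luciferase activation factor, scaled between plate controls, of at least 2 with compound at 10 µM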
Target sequence (P08659 whole entry, looked up): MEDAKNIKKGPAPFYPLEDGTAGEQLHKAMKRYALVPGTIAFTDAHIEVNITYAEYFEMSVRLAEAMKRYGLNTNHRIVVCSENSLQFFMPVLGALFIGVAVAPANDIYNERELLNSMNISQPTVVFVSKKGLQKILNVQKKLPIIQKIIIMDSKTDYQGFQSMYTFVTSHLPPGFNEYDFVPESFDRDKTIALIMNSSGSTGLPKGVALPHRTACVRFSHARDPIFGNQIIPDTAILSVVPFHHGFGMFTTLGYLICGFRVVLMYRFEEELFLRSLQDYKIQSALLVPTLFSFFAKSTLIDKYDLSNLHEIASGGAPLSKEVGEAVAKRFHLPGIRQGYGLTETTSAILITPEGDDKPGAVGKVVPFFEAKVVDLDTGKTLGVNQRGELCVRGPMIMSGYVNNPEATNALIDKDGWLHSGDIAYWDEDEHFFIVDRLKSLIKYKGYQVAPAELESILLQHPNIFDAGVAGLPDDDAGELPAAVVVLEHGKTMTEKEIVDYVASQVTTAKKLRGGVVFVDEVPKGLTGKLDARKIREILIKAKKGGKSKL
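System: Luciferase/luciferin detection reagent, cell-free biochemical luciferase assay | Medium: PBS buffer for ATP | Dosing: Test compounds dosed from 2 mM stocks in 100% DMSO | Timing: 10 min at ambient temperature | Signal: Luminescence measurement of luciferase light output | Evaluation: Luciferase activation, seen as luminescence increase over controls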
FLuc inhib CS – Photinus pyralis luciferase inhibition counter-screen | P08659 | ATPLite firefly luciferase biochemical luminescence, 10 min | inhibition, % at 10 µM | 1.5% of 200,000 active;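 active = inhibition above about 50% when tested at 10 µM, limit read from the data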
HSP90 confirm – HSP90 inhibition, confirmation assay; shares compounds with HSP90 refold inh; rabbit reticulocyte lysate, luciferase refolding luminescence, 3 h; inhibition, % at 5.9 µM; 64% of 2,300 active; AID 1846; in the data active = inhibition above about 18%
luciferase ctr – counter-screen for HSP90 inhibitors: inhibitors of firefly luciferase; inhibition, % at 5.9 µM; 48% of 2,300 active; shares compounds with HSP90 refold inh; purified native firefly luciferase, luminescence;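 active = inhibition above the mean inhibition of all tested sample wells plus 3 SD, cut at about 10% in these data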
A number is an active result; - = inactive; . = not tested or not shown.

SMILES	PPC-1+TRAIL kill	HSP90 refold inh	C8 TRAIL sens	FLuc stim CS	FLuc inhib CS	HSP90 confirm	luciferase ctr
Cc1ccc(NC(=S)c2nc3ccccc3[nH]2)cc1	-	19	77	-	83	23	-
CCN1C(=O)[C@H]2[C@@H](c3ccc(OC)cc3)N[C@]3(CCCN(Cc4ccc(OC)cc4)C3=O)[C@H]2C1=O	.	.	-	.	.	.	.
COc1ccccc1NC(=O)C1CC(O)CN1C(=O)Oc1ccccc1 (centres undefined)	.	-	-	.	.	.	.
Cc1nc(NC(=O)c2ccco2)sc1C(=O)O	.	54	-	.	.	64	-
COc1ccc(NS(=O)(=O)c2cccc(C(=O)NN=Cc3ccc(OC)c(O)c3)c2)cc1	.	.	-	.	.	.	.
COc1ccccc1Nc1nn2c(=O)c3ccc(C(=O)NCc4cccnc4)cc3nc2s1	.	20	-	.	.	38	-
COc1cc(/C=N/NC(=O)c2ccc(F)cc2)ccc1OC(=O)c1ccco1	-	-	-	-	-	.	.
COc1ccc(C(=O)Nc2ccc3ccccc3c2)c(OC)c1	.	24	-	.	.	20	9.8
Cc1cc(C)c2c(=O)n3c(nc2c1)C(Cc1ccc(O)cc1)NC(=O)c1cc2ccccc2cc1-3 (centres undefined)	.	.	-	.	.	.	.
CCCC(=O)Nc1nnc([C@H]2C[C@H](O)[C@@H](CO)O2)s1	.	.	-	.	.	.	.
COC(=O)Cc1ccc(NC(=O)c2ccc(Br)o2)cc1	-	-	-	-	-	.	.
Cc1ccc(S(=O)(=O)N2C3CC(c4ccccc4)N(S(=O)(=O)c4cccc(Cl)c4)CC3C(=O)C[C@H]2c2ccccc2)cc1 (some centres undefined)	.	.	-	.	.	.	.
Cc1ccc(C(=O)OCC(=O)c2cc(C)n(CC3CCCO3)c2C)cc1 (centres undefined)	-	32	-	-	-	35	32
COc1cccc(Nc2nnc(SCC(=O)N3CCOCC3)s2)c1	-	-	-	-	-	.	.
CCCCn1c(NC(=O)c2ccccc2Cl)c(C#N)c2nc3ccccc3nc21	-	59	-	-	-	46	-
O=C(N/N=C/C(Cl)=C/c1ccccc1)c1ccncc1	-	-	-	-	-	.	.
COCCn1c(C)cc(C2=NNC(=Nc3ccccc3F)SC2)c1C	-	77	-	-	82	62	55
C[n+]1nc(Nc2ccccc2)sc1-c1ccc(O)cc1	.	17	-	.	.	-	-
CC(C)(C)C1CCC(=NNC(=O)c2cc3c(s2)CCCC3)CC1 (centres undefined)	-	-	-	-	-	.	.
CC(O)(c1ccc(F)c(F)c1)c1nc(-c2cccc(C#N)c2)cs1 (centres undefined)	.	.	-	.	.	.	.
CCN(CC)C(=O)C1=C(C)N(Cc2ccc(C(C)(C)C)cc2)C(=O)C(CC(=O)NC(c2ccccc2)c2ccccc2)C1 (centres undefined)	.	.	-	.	.	.	.
O=C1OCCC1Sc1nnc(-c2ccc(Cl)cc2Cl)o1 (centres undefined)	-	33	-	.	.	67	57
NNC(=O)CN1CCCc2ccccc21	-	25	-	-	-	46	39
Cc1csc(NC(=O)c2cc(C)nc3ccccc23)n1	-	-	-	-	-	.	.
COc1cccc(C(=O)Oc2ccc(/C=N/Nc3ccc(C(=O)O)cc3)cc2OC)c1	.	22	-	.	.	48	31
SMILES	PPC-1+TRAIL kill	HSP90 refold inh	C8 TRAIL sens	FLuc stim CS	FLuc inhib CS	HSP90 confirm	luciferase ctr
COc1ccccc1-c1noc(-c2ccncc2)n1	-	-	-	-	-	.	.
CC(=O)N1CCN(c2ccc(NC(=O)c3ccc(C)cc3)cc2)CC1	-	-	-	-	-	.	.
Cc1[nH]n(-c2ccccc2)c(=O)c1N=Nc1ccc(C(=O)O)cc1	.	36	-	.	.	34	-
C=CCN1C(=O)/C(=C\c2ccc(Oc3nc(N4CCOCC4)nc(N4CCOCC4)n3)c(OC)c2)SC1=S	.	39	-	-	-	-	-
CC1(C(=O)NS(=O)(=O)C2CC2)CCN(C(=O)COCc2ccccc2)C1 (centres undefined)	.	.	-	.	.	.	.
CCCc1nc2c(=O)n(C)c(=O)nc-2n(C)n1	-	75	96	-	-	83	85
COc1ccc(C(=O)NCCn2cc(SCC(=O)NCC3CCCO3)c3ccccc32)cc1 (centres undefined)	.	29	-	.	.	-	-
CCCc1ccc(OCc2ccc(C(=O)OC)o2)c(OC)c1	-	24	-	-	-	30	-
CC(CC(=O)Nc1ccc2c(c1)c(=O)n(C)n2-c1ccccc1F)c1ccccc1 (centres undefined)	.	.	-	.	.	.	.
Cc1cc(NC(=O)NC(=O)c2ccc(F)cc2F)n[nH]1	-	23	-	-	53	39	26
CC(=O)N1c2ccccc2Oc2cc3ccccc3cc21	-	21	-	-	-	47	-
COc1ccc(Cl)cc1C(=O)Nc1nc2ccccc2[nH]1	.	71.0	81.3	.	.	86.6	77.3
COc1cc(Br)c(C(=O)c2nccc3cc(OC)c(OC)cc23)cc1OC	.	42	-	.	.	19	-
Cc1oc(-c2ccc3c(c2)OCCO3)cc1C(=O)NCC(=O)O	.	90	-	-	-	95	79

Compound activity (PubChem BioAssay)
